Experimental data collected from several papers.
Compare with care: the assays were run in different laboratories.
Target: LIM domain kinase 1 (LIMK1, Homo sapiens, UniProt P53667)

Cn1nc(C(F)(F)F)cc1-c1cnc(N2CCc3cc(S(=O)(=O)Nc4c(F)cc(Cl)cc4F)cc(N4CCCC4=O)c32)nc1 — remaining binding (cell-free assay, competition with immobilised ligand; 1 µM): 100%
CCCS(=O)(=O)Nc1ccc(F)c(C(=O)c2c[nH]c3ncc(-c4ccc(Cl)cc4)cc23)c1F — inhibition (enzyme activity, inhibitor; 1 µM): < 10%
Cc1nc(Cc2cccc(C(F)(F)F)c2)sc1-c1ccc(C(N)=O)nc1 — remaining binding (cell-free assay, competition with immobilised ligand; 1 µM): 100%
Cc1cc(NC(=O)c2cccc3cc(-c4cccc5[nH]nc(N)c45)ccc23)ccc1F — activity vs control (enzyme activity, inhibitor; 0.1 µM): 90%
CCCOc1ccc([C@@H]2[C@@H](C(=O)O)[C@H](c3ccc4c(c3)OCO4)CN2CC(=O)Nc2c(CC)cccc2CC)cc1 — remaining binding (cell-free assay, competition with immobilised ligand; 1 µM): 90%
COc1cc(Nc2c(C#N)cnc3cc(OCCCN4CCN(C)CC4)c(OC)cc23)c(Cl)cc1Cl — remaining signal (cell-free assay; 0.5 µM): 96.4%
Cc1ccc(C(=O)Nc2ccc(CN3CCN(C)CC3)c(C(F)(F)F)c2)cc1C#Cc1cnc2cccnn12 — remaining activity (enzyme activity, inhibitor; 23.5 nM): 99%
CC(=O)c1c(NS(C)(=O)=O)c2cc(-c3ccc(Cl)cc3)c(-c3ccc(Cl)cc3Cl)nc2n(C)c1=O — remaining binding (cell-free assay, competition with immobilised ligand; 1 µM): 88%
O=C(Nc1cnn(-c2csc(C(=O)NC3COC3)c2)c1)Nc1ccccc1Cl — remaining activity (enzyme activity, inhibitor; 5 µM): 96.2%
CCCOc1ccc(OC)c(F)c1C(=O)c1ccc(C(=O)N[C@@H]2CNC[C@H]2NC(=O)c2ccc3[nH]ncc3c2)cc1 — remaining activity (enzyme activity, inhibitor; 10 µM): 73%
CNC(=O)c1cc(Oc2ccc(NC(=O)Nc3ccc(Cl)c(C(F)(F)F)c3)cc2)ccn1 — inhibition (enzyme activity, inhibitor; 10 µM): 89%
Nc1ncnc2occ(-c3ccc(NC(=O)Nc4cc(C(F)(F)F)ccc4F)cc3)c12 — remaining signal (cell-free assay, inhibitor; 20 µM): 7.6%
N#CCCc1ccc2c(c1)-c1[nH]c3ccc([N+](=O)[O-])cc3c1CC(=O)N2 — remaining signal (cell-free assay; 0.5 µM): 99.9%
CC(C)(C)c1nc2c(s1)c1nc(N)ncc1c1ccc(NS(=O)(=O)c3c(F)cccc3F)c(F)c12 — remaining activity (enzyme activity, inhibitor, radiometric; 1 µM): 100%
CNC(=O)c1ccc(Nc2ncc(C(F)(F)F)c(NCc3nccnc3N(C)S(C)(=O)=O)n2)cc1 — remaining binding (cell-free assay, competition with immobilised ligand; 0.1 µM): 100%
Cn1cnc(Br)c1C1=CN(c2ncnc3[nH]cnc23)CCS1 — inhibition (enzyme activity, inhibitor, radiometric; 50 nM): 15.2%
CCN(CC)CCNC(=O)c1c(C)[nH]c(/C=C2\C(=O)Nc3ccc(F)cc32)c1C — inhibition (enzyme activity, inhibitor; 0.3 µM): -9%
CN(C)CC#Cc1ccc(OCCCc2sc(N3CCc4cccc(C(=O)Nc5nc6ccccc6s5)c4C3)nc2C(=O)O)c(F)c1 — remaining binding (cell-free assay, competition with immobilised ligand; 1 µM): 97%
O=C1NC(=O)c2cc(Nc3ccc(F)cc3)c(Nc3ccc(F)cc3)cc21 — remaining signal (cell-free assay; 0.5 µM): 95.9%
CNC(=O)c1cc2c(Oc3ccc(NC(=O)C4(C(=O)Nc5ccc(F)cc5)CC4)cc3)ccnc2cc1OC — inhibition (enzyme activity, inhibitor, radiometric; 1 µM): 74%
